These results are taken from ChEMBL document CHEMBL2146424, “Synthesis and structure-activity relationship of a novel class of 15-membered macrolide antibiotics known as '11a-azalides'” (2012).

≈ marks a conversion by molar mass, not a printed value.

For experiment [1], the system named is Streptococcus pneumoniae. As to the kind of experiment: Antibacterial activity against MLSB-resistant Streptococcus pneumoniae 205 by broth microdilution method. In kind it is functional. The method in brief: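 MIC measured by broth microdilution following CLSI guidelines for S. pneumoniae; erythromycin-susceptible and erythromycin-resistant pneumococcal strains tested, with clarithromycin as comparator in every run.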
On the technique in general: In broth dilution the organism is exposed to a series of concentrations in liquid medium.

Experiment [2] has as its system Streptococcus pneumoniae. As to the kind of experiment: Antibacterial activity against erythromycin-susceptible Streptococcus pneumoniae ATCC 49619 by broth microdilution method. The experiment is classed as functional. The method in brief:
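MIC read by broth microdilution following CLSI guidelines for S. pneumoniae; clarithromycin run alongside as comparator in all assays.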

`CO[C@]1(C)C[C@@H](C)C(=O)[C@H](C)CN(C)CCOC(=O)[C@H](C)[C@@H](O[C@H]2C[C@@](C)(OC)[C@@H](O)[C@H](C)O2)[C@H](C)[C@H]1O[C@@H]1O[C@H](C)C[C@H](N(C)C)[C@H]1O`: the MIC (usually the least concentration at which growth counts as inhibited) with Streptococcus pneumoniae [1] is over 128 µg/mL; against Streptococcus pneumoniae [2], 32 µg/mL (≈ 45.5 µM).
As to `CO[C@]1(C)C[C@H](O[C@H]2[C@H](C)[C@@H](O[C@@H]3O[C@H](C)C[C@H](N(C)C)[C@H]3O)[C@](C)(O)C[C@@H](C)[C@H](N)[C@H](C)CN(C)CCOC(=O)[C@@H]2C)O[C@@H](C)[C@@H]1O`, the MIC in the experiment on Streptococcus pneumoniae [1] was over 128 µg/mL; against Streptococcus pneumoniae [2] it was 2 µg/mL (≈ 2.9 µM).
For `CO[C@]1(C)C[C@H](O[C@H]2[C@H](C)[C@@H](O[C@@H]3O[C@H](C)C[C@H](N(C)C)[C@H]3O)[C@](C)(O)C[C@@H](C)[C@H](N)[C@H](C)CN(C)C[C@H](COCc3ccccc3)OC(=O)[C@@H]2C)O[C@@H](C)[C@@H]1O` the same measures were over 128 µg/mL and 0.12 µg/mL (≈ 0.148 µM).
As for `CO[C@]1(C)C[C@@H](C)[C@H](O)[C@H](C)CN(C)[C@@H](CN)COC(=O)[C@H](C)[C@@H](O[C@H]2C[C@@](C)(OC)[C@@H](O)[C@H](C)O2)[C@H](C)[C@H]1O[C@@H]1O[C@H](C)C[C@H](N(C)C)[C@H]1O`, the MIC against Streptococcus pneumoniae [1] was over 128 µg/mL; in the experiment on Streptococcus pneumoniae [2], 64 µg/mL (≈ 87.2 µM).
On to `CCN(CC)C[C@H]1COC(=O)[C@H](C)[C@@H](O[C@H]2C[C@@](C)(OC)[C@@H](O)[C@H](C)O2)[C@H](C)[C@@H](O[C@@H]2O[C@H](C)C[C@H](N(C)C)[C@H]2O)[C@](C)(OC)C[C@@H](C)[C@H](O)[C@H](C)CN1C`, for which the MIC in the experiment with Streptococcus pneumoniae [1] was over 128 µg/mL; in the experiment with Streptococcus pneumoniae [2], 128 µg/mL (≈ 162 µM).
Consider `CCN(CCNC(=O)O[C@H]1[C@H](C)O[C@@H](O[C@H]2[C@H](C)[C@@H](O[C@@H]3O[C@H](C)C[C@H](N(C)C)[C@H]3O)[C@](C)(O)C[C@@H](C)[C@H](N)[C@H](C)CN(C)CCOC(=O)[C@@H]2C)C[C@@]1(C)OC)[C@@H](C)c1ccccc1OC`, for which the MIC was 0.5 µg/mL (≈ 0.533 µM) against Streptococcus pneumoniae [1] and 0.12 µg/mL (≈ 0.128 µM) against Streptococcus pneumoniae [2].
Turning to `CO[C@]1(C)C[C@@H](C)[C@H](O)[C@H](C)CN(C)[C@H](COCc2ccccc2)COC(=O)[C@H](C)[C@@H](O[C@H]2C[C@@](C)(OC)[C@@H](O)[C@H](C)O2)[C@H](C)[C@H]1O[C@@H]1O[C@H](C)C[C@H](N(C)C)[C@H]1O`, the MIC amounted to 64 µg/mL (≈ 77.6 µM) against Streptococcus pneumoniae [1] and 4 µg/mL (≈ 4.85 µM) with Streptococcus pneumoniae [2].
As for `CCN(CCNC(=O)O[C@H]1[C@H](C)O[C@@H](O[C@H]2[C@H](C)[C@@H](O[C@@H]3O[C@H](C)C[C@H](N(C)C)[C@H]3O)[C@](C)(O)C[C@@H](C)[C@H](N)[C@H](C)CN(C)C[C@H](COCc3ccccc3)OC(=O)[C@@H]2C)C[C@@]1(C)OC)[C@@H](C)c1ccccc1OC`, the values for the MIC in the experiment on Streptococcus pneumoniae [1] and with Streptococcus pneumoniae [2] were 0.25 µg/mL (≈ 0.236 µM) and 0.12 µg/mL (≈ 0.113 µM), respectively.
Take `CO[C@]1(C)C[C@@H](C)[C@H](O)[C@H](C)CN(C)CCOC(=O)[C@H](C)[C@@H](O[C@H]2C[C@@](C)(OC)[C@@H](O)[C@H](C)O2)[C@H](C)[C@H]1O[C@@H]1O[C@H](C)C[C@H](N(C)C)[C@H]1O`: the figures for the MIC with Streptococcus pneumoniae [1] and with Streptococcus pneumoniae [2] were over 128 µg/mL and 2 µg/mL (≈ 2.84 µM), respectively.
Take `CO[C@]1(C)C[C@@H](C)[C@H](O)[C@H](C)CN(C)[C@@H](COCc2ccccc2)COC(=O)[C@H](C)[C@@H](O[C@H]2C[C@@](C)(OC)[C@@H](O)[C@H](C)O2)[C@H](C)[C@H]1O[C@@H]1O[C@H](C)C[C@H](N(C)C)[C@H]1O`: the figures for the MIC against Streptococcus pneumoniae [1] and against Streptococcus pneumoniae [2] were 64 µg/mL (≈ 77.6 µM) and 1 µg/mL (≈ 1.21 µM), respectively.
For `CO[C@]1(C)C[C@@H](C)[C@H](O)[C@H](C)CN(C)C[C@@H](COCc2ccccc2)OC(=O)[C@H](C)[C@@H](O[C@H]2C[C@@](C)(OC)[C@@H](O)[C@H](C)O2)[C@H](C)[C@H]1O[C@@H]1O[C@H](C)C[C@H](N(C)C)[C@H]1O` the same measures were 64 µg/mL (≈ 77.6 µM) and 1 µg/mL (≈ 1.21 µM).
For `CO[C@]1(C)C[C@@H](C)[C@H](O)[C@H](C)CN(C)C[C@H](COCc2ccccc2)OC(=O)[C@H](C)[C@@H](O[C@H]2C[C@@](C)(OC)[C@@H](O)[C@H](C)O2)[C@H](C)[C@H]1O[C@@H]1O[C@H](C)C[C@H](N(C)C)[C@H]1O` the same measures were 128 µg/mL (≈ 155 µM) and 0.06 µg/mL (≈ 0.0727 µM).
For `CO[C@]1(C)C[C@@H](C)[C@H](O)[C@H](C)CN(C)[C@@H](CCOCc2ccccc2)COC(=O)[C@H](C)[C@@H](O[C@H]2C[C@@](C)(OC)[C@@H](O)[C@H](C)O2)[C@H](C)[C@H]1O[C@@H]1O[C@H](C)C[C@H](N(C)C)[C@H]1O` the same measures were 64 µg/mL (≈ 76.3 µM) and 1 µg/mL (≈ 1.19 µM).
Turning to `CO[C@]1(C)C[C@@H](C)[C@H](O)[C@H](C)CN(C)C[C@H](c2ccccc2)OC(=O)[C@H](C)[C@@H](O[C@H]2C[C@@](C)(OC)[C@@H](O)[C@H](C)O2)[C@H](C)[C@H]1O[C@@H]1O[C@H](C)C[C@H](N(C)C)[C@H]1O`, the MIC against Streptococcus pneumoniae [1] was over 128 µg/mL; with Streptococcus pneumoniae [2], 0.5 µg/mL (≈ 0.64 µM).
Consider `CO[C@]1(C)C[C@@H](C)[C@H](O)[C@H](C)CN(C)C[C@H](CCOCc2ccccc2)OC(=O)[C@H](C)[C@@H](O[C@H]2C[C@@](C)(OC)[C@@H](O)[C@H](C)O2)[C@H](C)[C@H]1O[C@@H]1O[C@H](C)C[C@H](N(C)C)[C@H]1O`, for which the minimal inhibitory concentration (MIC) was 128 µg/mL (≈ 153 µM) against Streptococcus pneumoniae [1] and 0.12 µg/mL (≈ 0.143 µM) against Streptococcus pneumoniae [2].
For `CO[C@]1(C)C[C@@H](C)[C@H](O)[C@H](C)CN(C)C[C@H](COc2ccccc2)OC(=O)[C@H](C)[C@@H](O[C@H]2C[C@@](C)(OC)[C@@H](O)[C@H](C)O2)[C@H](C)[C@H]1O[C@@H]1O[C@H](C)C[C@H](N(C)C)[C@H]1O` the same measures were 32 µg/mL (≈ 39.5 µM) and 0.25 µg/mL (≈ 0.308 µM).
As for `CO[C@]1(C)C[C@@H](C)[C@H](O)[C@H](C)CN(C)C[C@H](COc2ccccc2-c2ccccc2)OC(=O)[C@H](C)[C@@H](O[C@H]2C[C@@](C)(OC)[C@@H](O)[C@H](C)O2)[C@H](C)[C@H]1O[C@@H]1O[C@H](C)C[C@H](N(C)C)[C@H]1O`, the minimum inhibitory concentration (MIC) worked out at 16 µg/mL (≈ 18 µM) with Streptococcus pneumoniae [1] and 0.5 µg/mL (≈ 0.564 µM) in the experiment on Streptococcus pneumoniae [2].
`CO[C@]1(C)C[C@@H](C)[C@H](O)[C@H](C)CN(C)C[C@H](COc2cccc(-c3ccccc3)c2)OC(=O)[C@H](C)[C@@H](O[C@H]2C[C@@](C)(OC)[C@@H](O)[C@H](C)O2)[C@H](C)[C@H]1O[C@@H]1O[C@H](C)C[C@H](N(C)C)[C@H]1O`: the MIC against Streptococcus pneumoniae [1] amounted to 16 µg/mL (≈ 18 µM); with Streptococcus pneumoniae [2], 1 µg/mL (≈ 1.13 µM).
For `CO[C@]1(C)C[C@@H](C)[C@H](O)[C@H](C)CN(C)C[C@H](COc2ccc(-c3ccccc3)cc2)OC(=O)[C@H](C)[C@@H](O[C@H]2C[C@@](C)(OC)[C@@H](O)[C@H](C)O2)[C@H](C)[C@H]1O[C@@H]1O[C@H](C)C[C@H](N(C)C)[C@H]1O`, the figures for the MIC in the experiment on Streptococcus pneumoniae [1] and in the experiment on Streptococcus pneumoniae [2] were 8 µg/mL (≈ 9.02 µM) and 1 µg/mL (≈ 1.13 µM), respectively.
Turning to `CO[C@]1(C)C[C@@H](C)[C@H](O)[C@H](C)CN(C)C[C@H](COc2ccc(-c3cccnc3)cc2)OC(=O)[C@H](C)[C@@H](O[C@H]2C[C@@](C)(OC)[C@@H](O)[C@H](C)O2)[C@H](C)[C@H]1O[C@@H]1O[C@H](C)C[C@H](N(C)C)[C@H]1O`, the MIC in the experiment on Streptococcus pneumoniae [1] was found to be 64 µg/mL (≈ 72.1 µM); against Streptococcus pneumoniae [2], 0.5 µg/mL (≈ 0.563 µM).
For `CO[C@]1(C)C[C@@H](C)[C@H](O)[C@H](C)CN(C)C[C@H](COc2ccc(-c3ccccn3)cc2)OC(=O)[C@H](C)[C@@H](O[C@H]2C[C@@](C)(OC)[C@@H](O)[C@H](C)O2)[C@H](C)[C@H]1O[C@@H]1O[C@H](C)C[C@H](N(C)C)[C@H]1O`, the MIC turned out to be 16 µg/mL (≈ 18 µM) in the experiment with Streptococcus pneumoniae [1] and 0.25 µg/mL (≈ 0.281 µM) against Streptococcus pneumoniae [2].
For `CO[C@]1(C)C[C@@H](C)[C@H](O)[C@H](C)CN(C)CCOC(=O)C(C)C(=O)[C@H](C)[C@H]1O[C@@H]1O[C@H](C)C[C@H](N(C)C)[C@H]1O` (mixture of isomers) the same measures were over 128 µg/mL and over 128 µg/mL.
For `CC[C@H]1OC(=O)[C@H](C)[C@@H](O[C@H]2C[C@@](C)(OC)[C@@H](O)[C@H](C)O2)[C@H](C)[C@@H](O[C@@H]2O[C@H](C)C[C@H](N(C)C)[C@H]2O)[C@](C)(OC)C[C@@H](C)C(=O)[C@H](C)[C@@H](O)[C@]1(C)O` [CLARITHROMYCIN] the same measures were over 128 µg/mL and 0.03 µg/mL (≈ 0.0401 µM).
As for `CC[C@H]1OC(=O)[C@H](C)C(=O)[C@H](C)[C@@H](O[C@@H]2O[C@H](C)C[C@H](N(C)C)[C@H]2O)[C@](C)(OC)C[C@@H](C)C(=O)[C@H](C)[C@H]2N(CCCCn3cnc(-c4cccnc4)c3)C(=O)O[C@]12C` [TELITHROMYCIN], the results for the MIC in the experiment with Streptococcus pneumoniae [1] and against Streptococcus pneumoniae [2] were over 128 µg/mL and 4 µg/mL (≈ 4.93 µM), respectively.
